Results reported in ChEMBL document CHEMBL1123103, “Pyrimidinones. 1. 2-Amino-5-halo-6-aryl-4(3H)-pyrimidinones. Interferon-inducing antiviral agents” (1985).
Calls of active or inactive are those of the source. The calls are words filed in the database; no cut-off is given here.

Legend:
Semliki Forest virus [1] = test: Effective dose administered intraperitoneally againist Forest virus infected mice; type: functional, organism-based
Outline: (§1)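 Drug was suspended in 0.9% NaCl or in a carboxymethylcellulose/polysorbate 80/benzyl alcohol/NaCl vehicle. Deaths were recorded daily for 6 days, with 24 mice per group. The ED50 is the minimal dose protecting 50% of mice, calculated by probit analysis.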

Semliki Forest virus [2] = test: Effective dose administered perorally against Forest virus infected mice; type: functional, organism-based; outline: as §1
Semliki Forest virus [3] = test: Effective dose administered subcutaneously against Forest virus infected mice; type: functional, organism-based; outline: as §1
Semliki Forest virus [4] = test: Antiviral activity against Forest virus (SFV); type: functional
Outline: (§2)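 ICR or CD-1 mice of both sexes got one drug dose by the route in the line (ip, po or sc). The drug was a suspension in 0.9% NaCl or in a CMC/polysorbate 80/benzyl alcohol/NaCl vehicle. […] Deaths were recorded daily for 6 days, 24 mice/group. ED50 is the minimal dose protecting 50% of mice, by probit analysis.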

Human alphaherpesvirus 1 = test: Intraperitoneal administration against herpes simplex virus type-1 (HSV-1) infected mice; type: functional
Outline: (§3)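 ICR or CD-1 mice got drug ip in saline as the total daily dose (mg/kg/day). It was split into doses at -40, -28, -20, -3 and +3 h relative to ip inoculation with 5.6×10^4 pfu HSV-1. Mice were followed for 22 days, 15/group. Protection index = (control mortality − treated mortality)/control mortality; >0.25 counted active. Only the lowest protective dose is recorded.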

Mus musculus [5] = test: Evaluation for serum interferon response from a single 800 mg/kg intraperitoneal administration in vesicular stomatitis virus on […] cells; Range 10-50 units/mL; type: functional
Outline: (§4)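 Mice got a single ip 800 mg/kg dose. Blood was drawn 3, 6, 8 and 12 h later from five mice per group and pooled. Interferon titer was measured by plaque reduction with vesicular stomatitis virus on L929 cells. Titer is the reciprocal serum dilution cutting plaques by 50% versus untreated cultures. Peak response within 24 h was banded: ≥2000, ~500-1000, ~50-500, ~10-50 U/mL.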

Semliki Forest virus [6] = test: Effective dose administered perorally againist Forest virus infected mice; type: functional; details: po; outline: as §2
Semliki Forest virus [7] = test: Effective dose administered subcutaneously againist Forest virus infected mice; type: functional; details: sc; outline: as §2
[8] = system: Vesicular stomatitis virus; test: Evaluation for serum interferon response from a single 800 mg/kg intraperitoneal administration in vesicular stomatitis virus on […] cells.; type: functional; outline: as §4
Mus musculus [9] = test: Protection index after intraperitoneal administration (50 mg/kg/day) against herpes simplex virus type-1 (HSV-1) infected mice [protection index=(control mortality-treated mortality)/control mortality]; type: functional; outline: as §3

Row | SMILES | ED50 (Semliki Forest virus [1]) | ED50 (Semliki Forest virus [2]) | ED50 (Semliki Forest virus [3]) | ED50 (Semliki Forest virus [4]) | Protection index (Human alphaherpesvirus 1) | ED50 (Semliki Forest virus [6]) | ED50 (Semliki Forest virus [7]) | also measured
1 | CC(C)(C)c1ccc(-c2nc(N)nc(O)c2I)cc1 | inactive | inactive | inactive |  |  |  |  | 
2 | Nc1cccc(-c2nc(N)nc(O)c2Br)c1 | inactive |  |  |  |  |  |  | 
3 | Nc1nc(O)c(Br)c(-c2ccc3ccccc3c2)n1 |  | inactive | inactive | > 400 mg/kg |  |  |  | 
4 | Nc1nc(O)c(Br)c(-c2ccc(O)cc2)n1 |  | inactive | inactive | > 400 mg/kg |  |  |  | 
5 | Nc1nc(O)c(Br)c(-c2ccc3ccccc3n2)n1 | inactive | inactive | inactive |  | 0.14 |  |  | 
6 | CC(C)(C)c1ccc(-c2nc(N)nc(O)c2Cl)cc1 | inactive | inactive | inactive |  |  |  |  | 
7 | COc1cccc(-c2nc(N)nc(O)c2I)c1OC | inactive |  |  |  |  |  |  | 
8 | CCCOc1cccc(-c2nc(N)nc(O)c2Br)c1 |  |  |  | 100 mg/kg | 0.4 | > 400 mg/kg | > 400 mg/kg | IFN (Mus musculus [5]): 10 units/mL
9 | Cc1ccc(-c2nc(N)nc(O)c2Br)cc1 |  |  |  | 200 mg/kg |  |  |  | IFN (Mus musculus [5]): 10 units/mL
10 | Nc1nc(O)c(Cl)c(-c2ccc3ccccc3n2)n1 | inactive | inactive | inactive |  | 0.07 |  |  | 
11 | Nc1nc(O)c(Br)c(-c2ccc(-c3ccccc3)cc2)n1 | inactive | inactive | inactive |  |  |  |  | 
12 | Nc1nc(O)c(Br)c(-c2ccc(Cl)cc2)n1 |  |  |  | 100 mg/kg |  | > 400 mg/kg | > 400 mg/kg | IFN (Mus musculus [5]): 10 units/mL
13 | Nc1nc(O)c(Cl)c(-c2ccc(OCc3ccccc3)cc2)n1 | inactive |  |  |  |  |  |  | 
14 | Nc1nc(O)c(Br)c(-c2cc(Cl)cc(Cl)c2)n1 |  |  |  | 245 mg/kg |  | > 400 mg/kg | > 400 mg/kg | IFN (Mus musculus [5]): 10 units/mL
15 | COc1cccc(-c2nc(N)nc(O)c2Cl)c1OC | inactive |  |  |  |  |  |  | 
16 | Nc1nc(O)c(I)c(-c2ccoc2)n1 |  | inactive | inactive | > 400 mg/kg |  |  |  | 
17 | COc1cccc(-c2nc(N)nc(O)c2Br)c1OC | inactive |  |  |  |  |  |  | 
18 | COc1cccc(-c2nc(N)nc(O)c2Br)c1 |  |  |  | 10 mg/kg |  | > 400 mg/kg | 55 mg/kg | IFN [8]: 50 units/mL; Protection index (Mus musculus [9]): 0.62
19 | CC(C)(C)c1ccc(-c2nc(N)nc(O)c2Br)cc1 | inactive | inactive | inactive |  |  |  |  | 
20 | Nc1nc(O)c(Cl)c(-c2cccc(I)c2)n1 | inactive |  |  |  |  |  |  | 
21 | Nc1nc(O)c(Cl)c(-c2ccc(O)cc2)n1 |  | inactive | inactive | > 400 mg/kg |  |  |  | 
22 | Nc1nc(O)c(Br)c(-c2cccc(O)c2)n1 | inactive |  |  |  | 0 |  |  | 
23 | Nc1nc(O)c(Br)c(-c2c(F)cc(F)cc2F)n1 | inactive |  |  |  | 0 |  |  | 
24 | Nc1nc(O)c(Cl)c(-c2ccccc2F)n1 |  |  |  | 105 mg/kg |  | 105 mg/kg | 115 mg/kg | IFN [8]: >=2000 ml; Protection index (Mus musculus [9]): 0.69

Row | SMILES | ED50 (Semliki Forest virus [1]) | ED50 (Semliki Forest virus [2]) | ED50 (Semliki Forest virus [3]) | ED50 (Semliki Forest virus [4]) | Protection index (Human alphaherpesvirus 1) | ED50 (Semliki Forest virus [6]) | ED50 (Semliki Forest virus [7]) | also measured
25 | Nc1nc(O)c(Br)c(-c2cccc3ccccc23)n1 |  |  |  | 40 mg/kg | 0 | > 400 mg/kg | > 400 mg/kg | IFN (Mus musculus [5]): 10 units/mL
26 | Nc1nc(O)c(I)c(-c2ccccc2)n1 |  |  |  | 50 mg/kg | 0.86 | > 400 mg/kg | 25 mg/kg | IFN [8]: 50 units/mL
27 | N#Cc1ccc(-c2nc(N)nc(O)c2I)cc1 | inactive |  |  |  | 0 |  |  | 
28 | COc1ccc(-c2nc(N)nc(O)c2Br)cc1 |  | inactive | inactive | > 400 mg/kg |  |  |  | 
29 | CCCOc1cccc(-c2nc(N)nc(O)c2Cl)c1 |  |  |  | 40 mg/kg | 0.13 | > 400 mg/kg |  | IFN (Mus musculus [5]): 10 units/mL
30 | CN(C)c1ccc(-c2nc(N)nc(O)c2Br)cc1 | inactive | inactive | inactive |  | 0.13 |  |  | 
31 | Nc1nc(O)c(I)c(-c2ccc(-c3ccccc3)cc2)n1 | inactive | inactive | inactive |  |  |  |  | 
32 | Nc1nc(O)c(I)c(-c2c(F)cc(F)cc2F)n1 | inactive |  |  |  | 0 |  |  | 
33 | Nc1nc(O)c(I)c(-c2cc(Cl)cc(Cl)c2)n1 |  |  |  | 140 mg/kg | 0.4 | > 400 mg/kg | 225 mg/kg | IFN [8]: 50 units/mL
34 | CCCOc1cccc(-c2nc(N)nc(O)c2I)c1 |  |  |  | 100 mg/kg | 0 |  |  | IFN (Mus musculus [5]): 10 units/mL
35 | Nc1nc(O)c(I)c(-c2cccnc2)n1 |  |  |  | 130 mg/kg | 0 | > 400 mg/kg | 175 mg/kg | IFN [8]: 50 units/mL
36 | Nc1nc(O)c(Br)c(-c2cc(Br)c(O)c(Br)c2)n1 | inactive |  |  |  |  |  |  | 
37 | Nc1nc(O)c(Br)c(-c2c(F)ccc(F)c2F)n1 | inactive |  |  |  | 0 |  |  | 
38 | COc1ccc(-c2nc(N)nc(O)c2I)cc1 |  | inactive | inactive | > 400 mg/kg |  |  |  | 
39 | Nc1nc(O)c(I)c(-c2ccco2)n1 |  |  |  | 135 mg/kg | 0.28 | > 400 mg/kg | > 400 mg/kg | IFN (Mus musculus [5]): 10 units/mL
40 | Cc1ccc(-c2nc(N)nc(O)c2I)cc1 |  |  |  | 115 mg/kg |  | > 400 mg/kg | > 400 mg/kg | IFN (Mus musculus [5]): 10 units/mL
41 | Nc1nc(O)c(Br)c(-c2ccccc2O)n1 | inactive |  |  |  |  |  |  | 
42 | COc1ccccc1-c1nc(N)nc(O)c1Br |  |  |  | 15 mg/kg | 0.92 | > 400 mg/kg | 100 mg/kg | IFN [8]: 50 units/mL
43 | Nc1nc(O)c(I)c(-c2ccc3ccccc3n2)n1 | inactive | inactive | inactive |  |  |  |  | 
44 | Nc1nc(O)c(Br)c(-c2cccc(Cl)c2)n1 |  |  |  | 30 mg/kg | 0.78 | > 400 mg/kg | 300 mg/kg | IFN [8]: >=2000 ml
45 | Nc1nc(O)c(I)c(-c2cccc3ccccc23)n1 |  |  |  | 70 mg/kg | 0.18 | > 400 mg/kg | > 400 mg/kg | IFN (Mus musculus [5]): 10 units/mL
46 | Nc1nc(O)c(Br)c(-c2ccncc2)n1 |  | inactive | inactive | > 400 mg/kg | 0 |  |  | 
47 | Nc1nc(O)c(Br)c(-c2ccc(OCc3ccccc3)cc2)n1 | inactive |  |  |  |  |  |  | 
48 | Nc1nc(O)c(I)c(-c2ccc(Cl)cc2)n1 |  |  |  | 110 mg/kg | 0.27 | > 400 mg/kg | > 400 mg/kg | IFN (Mus musculus [5]): 10 units/mL
